This is an account of results in ChEMBL document CHEMBL3124940, “Design, synthesis and biological evaluation of D-ring opened galantamine analogs as multifunctional anti-Alzheimer agents” (Eur J Med Chem, 2014).

One assay has as its target Cholinesterase (Equus caballus, UniProt P81908). The assay is described as follows: Inhibition of equine serum BChE using butyrylthiocholine iodide as substrate preincubated for 5 mins followed by substrate addition measured after 5 mins by Ellman's method. The procedure, abridged:
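Ellman's method with equine serum BChE and butyrylthiocholine iodide; DTNB read-out at 412 nm, 25 °C. Phosphate buffer pH 8.0. At least five concentrations (normally 10^-4 to 10^-9 M), each in triplicate, to build the inhibition curve. Data are means of at least three determinations.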
(DTNB colorimetry detects thiols as they appear.)

Assay [1] in a line: Selectivity ratio of IC50 for electric eel AChE to IC50 for equine serum BChE. The procedure, abridged: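 AChE is electric eel Type VI-S with acetylthiocholine; BChE is equine serum with butyrylthiocholine. At least five concentrations, each in triplicate. Ratio = IC50(AChE)/IC50(BChE).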
Another assay concerns the target Acetylcholinesterase (Electrophorus electricus, UniProt O42275). In words: Inhibition of electric eel AChE using acetylthiocholine iodide as substrate preincubated for 5 mins followed by substrate addition measured after 5 mins by Ellman's method.

pIC50: −log10 of the molar value.

Chain of Acetylcholinesterase (O42275 whole entry): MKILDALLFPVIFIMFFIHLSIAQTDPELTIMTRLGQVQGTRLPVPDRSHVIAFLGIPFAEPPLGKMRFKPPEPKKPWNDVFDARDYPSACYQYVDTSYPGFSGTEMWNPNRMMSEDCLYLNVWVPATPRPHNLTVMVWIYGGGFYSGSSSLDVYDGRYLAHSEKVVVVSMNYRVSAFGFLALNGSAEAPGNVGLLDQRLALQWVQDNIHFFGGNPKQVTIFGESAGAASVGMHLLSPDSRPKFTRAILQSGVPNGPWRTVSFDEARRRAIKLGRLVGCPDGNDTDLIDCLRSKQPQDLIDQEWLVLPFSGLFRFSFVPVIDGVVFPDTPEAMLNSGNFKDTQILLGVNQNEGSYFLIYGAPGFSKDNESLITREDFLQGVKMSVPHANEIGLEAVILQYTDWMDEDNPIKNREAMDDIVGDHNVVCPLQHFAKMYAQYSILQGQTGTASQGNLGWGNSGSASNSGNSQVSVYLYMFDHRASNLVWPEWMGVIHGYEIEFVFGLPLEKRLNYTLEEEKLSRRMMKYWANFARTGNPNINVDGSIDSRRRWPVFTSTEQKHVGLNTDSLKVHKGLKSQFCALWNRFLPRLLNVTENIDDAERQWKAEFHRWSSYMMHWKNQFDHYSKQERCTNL
Chain of Cholinesterase (P81908 whole entry): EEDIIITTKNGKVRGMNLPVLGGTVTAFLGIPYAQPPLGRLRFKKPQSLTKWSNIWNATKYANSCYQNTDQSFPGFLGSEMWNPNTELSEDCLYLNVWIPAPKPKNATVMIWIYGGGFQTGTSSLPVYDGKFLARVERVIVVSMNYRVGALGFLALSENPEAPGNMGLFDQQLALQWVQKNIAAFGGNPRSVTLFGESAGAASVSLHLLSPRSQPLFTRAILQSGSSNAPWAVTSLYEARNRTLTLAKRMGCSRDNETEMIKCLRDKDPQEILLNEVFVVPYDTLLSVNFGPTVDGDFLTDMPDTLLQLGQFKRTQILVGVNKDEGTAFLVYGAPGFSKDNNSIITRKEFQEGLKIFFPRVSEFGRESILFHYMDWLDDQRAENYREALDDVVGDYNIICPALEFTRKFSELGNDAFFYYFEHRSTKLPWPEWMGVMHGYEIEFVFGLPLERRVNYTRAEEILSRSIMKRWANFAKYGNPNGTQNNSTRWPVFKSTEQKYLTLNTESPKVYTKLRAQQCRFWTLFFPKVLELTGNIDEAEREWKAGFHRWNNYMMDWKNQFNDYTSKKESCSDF

In the case of `COc1ccc2c(c1)oc1cccc(CNC(C)C)c12`, the pIC50 (commonly −log10 of the IC50, conventionally taken in molar units) at Cholinesterase is 4.87; on Acetylcholinesterase it was 4.94. Further, in assay [1], the Ratio IC50 worked out at 0.86.

Turning to `CCN(CC)Cc1cccc2oc3cc(OC)ccc3c12`, the pIC50 is 4.56 against Cholinesterase and 4.41 against Acetylcholinesterase. In addition, the Ratio IC50 in assay [1] is 1.43.

In the case of `CCN(CC)Cc1cccc2[nH]c3cc(OC)ccc3c12`, the results for the pIC50 against Cholinesterase and against Acetylcholinesterase were 4.83 and 4.42, respectively. Moreover, the Ratio IC50 in assay [1] was found to be 2.54.

As for `COc1ccc2c(c1)[nH]c1cccc(CNC(C)C)c12`, the pIC50 on Cholinesterase was 5.00; against Acetylcholinesterase, 4.29. Also, in assay [1], the Ratio IC50 is 5.03.

`COc1ccc2c(c1)[nH]c1cccc(CNCc3ccccc3)c12`: the pIC50 on Cholinesterase was 4.52; at Acetylcholinesterase, less than 4.30.

As for `COc1ccc2c(c1)oc1cccc(CNCc3ccccc3)c12`, the pIC50 against Cholinesterase is 4.74; against Acetylcholinesterase, less than 4.30.
